# Published values collected from several papers.
# Protocols differ between the studies behind these lines.
# Target: Serine/threonine-protein kinase RIO3 (RIOK3, Homo sapiens, UniProt O14730)
# One construct used (O14730 1-519): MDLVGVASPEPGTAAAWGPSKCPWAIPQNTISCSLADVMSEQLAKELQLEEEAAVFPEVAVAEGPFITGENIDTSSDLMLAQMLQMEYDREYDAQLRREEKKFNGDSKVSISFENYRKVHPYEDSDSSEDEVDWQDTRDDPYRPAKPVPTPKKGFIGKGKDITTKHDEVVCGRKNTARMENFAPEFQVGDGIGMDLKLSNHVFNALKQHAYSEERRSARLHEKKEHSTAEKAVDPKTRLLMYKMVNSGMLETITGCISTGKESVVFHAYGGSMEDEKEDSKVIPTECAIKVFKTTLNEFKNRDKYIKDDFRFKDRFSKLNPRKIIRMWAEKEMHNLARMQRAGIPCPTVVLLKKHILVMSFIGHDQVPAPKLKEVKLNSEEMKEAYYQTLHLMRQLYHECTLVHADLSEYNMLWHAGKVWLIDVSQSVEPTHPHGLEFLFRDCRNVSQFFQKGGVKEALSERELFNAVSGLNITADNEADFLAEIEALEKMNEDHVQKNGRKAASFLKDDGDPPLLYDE
SMILES,test,setting,remaining binding
CC(C)(O)c1cncc(-c2nc3ccc(F)cc3n2C2CC2)c1,"cell-free assay, competition with immobilised ligand",1 µM,100%
C[C@@H]1CCN(c2nccc(-c3cnn4ncccc34)n2)C1,binding,1 µM,100%
COc1ncc2cc3ccccc3nc2c1C#N,"cell-free assay, competition with immobilised ligand",5 µM,97%
CN(CCCC(F)(F)F)c1nccc(-c2cnn3ncccc23)n1,binding,1 µM,100%
CNC(=O)[C@@H]1CC[C@@H](n2c(-c3ccc4cnccc4c3)nc3ccc(C(=O)NCc4cccc(C(N)=O)c4)cc32)C1,"binding, competition with immobilised ligand",1 µM,88%
Cc1cc(NC(=O)c2cccc(S(F)(F)(F)(F)F)c2)cc(-n2ccn3nc(-c4cccnc4)cc23)c1,"cell-free assay, competition with immobilised ligand",1 µM,85.9%
C[C@@H](c1ccc(-n2cnc3c(N)ncnc32)cc1)N1CCc2nn(C)c(Cc3ccccc3)c2C1=O,"binding, competition with immobilised ligand",0.1 µM,76%
CC(=O)N1CCC(c2ccc(C(=O)NC(=N)N)cc2C(F)(F)F)CC1,"cell-free assay, competition with immobilised ligand",1 µM,100%
N[C@H]1CCN(c2nccc(-c3cnn4ncccc34)n2)C1,binding,1 µM,81%
O=C(c1ccc(Nc2ncc(Cl)c(-c3cc4ccccc4s3)n2)cc1)N1CCC(N2CCCC2)CC1,"binding, competition with immobilised ligand",1 µM,0%
O=C(NCC1CCOCC1)c1n[nH]cc1NC(=O)c1c(F)cccc1F,"binding, competition with immobilised ligand",1 µM,84%
O=C(c1ccc(Nc2nccc(-c3cc4ccccc4s3)n2)cc1)N1CCC(N2CCCC2)CC1,"binding, competition with immobilised ligand",1 µM,0.9%
CCN1CCN(Cc2ccc(C(=O)Nc3ccc(C)c(Oc4ccc5c(c4)CC(=O)N5)c3)cc2C(F)(F)F)CC1,"binding, competition with immobilised ligand",1 µM,100%
Nc1ncc2c(n1)-c1c([nH]c3ccc(C#CC4CC4)cc13)CCCC2,"binding, competition with immobilised ligand",1 µM,75%
c1cnn2ncc(-c3ccnc(N4CCC45COC5)n3)c2c1,binding,1 µM,93%
Cc1cnc(Nc2ccc(C(=O)N3CCC(N4CCCC4)CC3)cc2)nc1-c1cc2ccccc2s1,"binding, competition with immobilised ligand",1 µM,0.3%
COc1ccc2c(O[C@@H]3C[C@H]4C(=O)N[C@]5(C(=O)O)CC5/C=C\CCCCC[C@H](NC(=O)OC5CCCC5)C(=O)N4C3)cc(-c3csc(NC(=O)C(C)C)n3)nc2c1C (stereo partly shown),"cell-free assay, competition with immobilised ligand",1 µM,100%
c1cncc(-c2cccc(Nc3nccc(NC4CCCCC4)n3)c2)c1,"binding, competition with immobilised ligand",10 µM,80%
CO[C@@H](C)c1c(Nc2ccc([C@@H](N(C)C(=O)C3CCS(=O)(=O)CC3)C(F)(F)F)cc2)cnc2cc(Cl)nn12,"cell-free assay, competition with immobilised ligand",1 µM,90%
CN(C)c1nccc(-c2cnn3ncccc23)n1,binding,1 µM,100%
CCCOc1ccc([C@@H]2[C@@H](C(=O)O)[C@H](c3ccc4c(c3)OCO4)CN2CC(=O)Nc2c(CC)cccc2CC)cc1,"cell-free assay, competition with immobilised ligand",1 µM,100%
F[C@@H]1CCN(c2nccc(-c3cnn4ncccc34)n2)C1,binding,1 µM,85%
